Tn7 DDE FP: inhibitors of Tn7 peptide binding to human fibrin DD(E). P02675. FP displacement of FITC-Tn7 peptide from fibrin DD(E); 0% = median of compound wells per plate. inhibition, % at 8.3 µM. 370,000 compounds, 0.13% hits. AID 720508;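 active = inhibition above the mean of compounds falling within the control limits plus 3 SD of them, cut at about 14% in these data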
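Also added: labelled Tn7 tracer, 0.1 µM; Assay system: human fibrin DD(E) protein; Amount: 2 µM fibrin DD(E); Schedule: 10 min compound pre-incubation, 3 h probe incubation at room temperature; Repeats: one replicate per compound; Read-out basis: percent inhibition; Measured by: fluorescence polarization of the labelled Tn7 tracer.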
PKA-R1A activ: activates the PKA-R1A holoenzyme complex | P00514+P68181 | PKA-R1A dissociation, Cy5-IP20 fluorescence polarization; scaled: DMSO 0%, 113 µM cGMP 100% | activation, % at 11.4 µM | 340,000 compounds, 0.083% hits | AID 504707;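 active = percent activation above the mean of all tested compounds plus 3 SD, cut at about 19% in these data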;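 note: higher means more PKAc released from R1A so a rise in polarization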
Neddyl block: cullin neddylation inhibition. TR-FRET cullin neddylation, biochemical. P61081+Q13564. inhibition, % at 25 µM. 360,000 compounds, 0.58% hits; in the data active = inhibition above about 36%
Target sequence (P61081 whole entry, looked up): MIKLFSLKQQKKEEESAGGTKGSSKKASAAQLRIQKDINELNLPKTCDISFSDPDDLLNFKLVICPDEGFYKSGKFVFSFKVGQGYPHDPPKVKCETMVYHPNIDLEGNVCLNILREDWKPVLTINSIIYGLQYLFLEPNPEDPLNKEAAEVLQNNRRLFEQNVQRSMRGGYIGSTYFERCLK
Target sequence (Q13564 whole entry, looked up): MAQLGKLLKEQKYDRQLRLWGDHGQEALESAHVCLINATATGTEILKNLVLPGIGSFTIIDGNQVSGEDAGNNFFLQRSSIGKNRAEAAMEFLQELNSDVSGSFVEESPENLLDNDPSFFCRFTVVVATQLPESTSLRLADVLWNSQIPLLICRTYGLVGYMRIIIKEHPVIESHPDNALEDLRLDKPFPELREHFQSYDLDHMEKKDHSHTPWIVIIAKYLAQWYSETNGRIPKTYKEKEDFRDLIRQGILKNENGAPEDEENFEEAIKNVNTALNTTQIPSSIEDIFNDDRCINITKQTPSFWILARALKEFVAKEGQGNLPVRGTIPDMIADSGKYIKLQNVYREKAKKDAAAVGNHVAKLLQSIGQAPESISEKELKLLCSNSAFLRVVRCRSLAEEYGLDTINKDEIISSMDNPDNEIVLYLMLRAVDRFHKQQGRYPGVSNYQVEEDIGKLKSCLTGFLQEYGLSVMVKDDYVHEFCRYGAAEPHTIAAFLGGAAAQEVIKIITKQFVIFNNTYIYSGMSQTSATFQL
DDE Tn6 FP inh: disrupts Tn6 cyclic peptide binding to fibrin D-Dimer-E complex | P02675 | inhibition, % at 8.3 µM | Fibrin DD(E) TRITC-Tn6 fluorescence polarization displacement | 370,000 compounds, 0.21% hits;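 active = inhibition above a per-campaign cutoff: mean of compounds within control limits plus 3 SD, cut at about 15% in these data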
PKA-R2B act: activators of human PKA-R2B complex; P22694+P31323; PKA-R2B holoenzyme dissociation, Cy5-IP20 fluorescence polarization; R2B truncated from residue 108, S112A mutant; 0% DMSO only, 100% 113 µM cGMP; activation, % at 11.4 µM; 340,000 compounds, 0.079% hits; AID 504700;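 active = activation above a cutoff set at the mean over all compounds plus 3 SD, cut at about 18% in these data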;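 note: higher means more holoenzyme dissociation and a rise in polarization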
Neddyl inh conf: confirmation of human cullin neddylation inhibitors | shares compounds with Neddyl block | TR-FRET cullin neddylation biochemical assay | calls only at 25 µM | 1,800 compounds, 13% hits | AID 652217; in the data active = inhibition above about 40%;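 note: neddylation substrate is the cullin 1 ring ligase complex with SKP2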
Of the large screens only hits and unclear results are named; the others gave an inactive call (follow-up assays come after a bar, where shown). Rows were chosen to be rich in hits. Some 1% of all compounds tested hit in one or more screens of this group.

Cc1cccc(CN[C@@H]2CC[C@@]34CCCN3C(=O)CCC[C@H]4C2)c1	none (no result: PKA-R1A activ, Neddyl block, PKA-R2B act)
COc1ccc(-c2ccccc2C2Cc3nnccc3CN2)cc1 (stereo unspecified)	none (no result: PKA-R1A activ, Neddyl block, PKA-R2B act)
CCOC(=O)C(=CNc1ccc(NC2=NCC(C)S2)cc1)C(=O)OCC (stereo unspecified)	Neddyl block 45 | Neddyl inh conf inactive
CCN1CCCC1CNC(=O)c1cc2cc(F)ccc2[nH]1 (stereo unspecified)	Neddyl block 45
CC(C)C[C@@H](CSc1ccccc1)N1CCN(CCc2ccccc2)CCC1=O	Neddyl block 29 | Neddyl inh conf inactive
CC(NC(=O)C(Cc1ccccc1)=NO)c1ccccc1 (stereo unspecified)	none
CCCOc1cccc(C2C(C(=O)c3cc4ccccc4o3)=C(O)C(=O)N2c2cc(C)on2)c1 (stereo unspecified)	Neddyl block 44.1 | Neddyl inh conf inactive
Cn1cc(-c2ccc(Cl)cc2)cc(C#N)c1=O	Neddyl block 46 | Neddyl inh conf inactive
CN(c1ccc(NC(=O)CCc2c[nH]c3ccccc23)cc1)c1ccccn1	none (no result: PKA-R1A activ, Neddyl block, PKA-R2B act)
COc1ccc2oc(C(=O)OCC(=O)N(C)Cc3ccccc3)c(C)c2c1	none (not shown: Neddyl block)
Cc1cc(NC(=O)/C=C/c2ccccc2)c(C(C)C)cc1O	none
Cc1ccccc1NC(=O)CN1C(=O)CCSc2ccccc21	none (no result: PKA-R1A activ, Neddyl block, PKA-R2B act)
O=C(Nc1nc2ncccn2c1-c1ccccc1)c1ccccc1	none (no result: PKA-R1A activ, Neddyl block, PKA-R2B act)
O=C(N1CCC(Cc2ccccc2)CC1)n1ncc(C(O)(c2ccccc2)c2ccccc2)n1	none (no result: PKA-R1A activ, Neddyl block, PKA-R2B act)
Cc1cc(Nc2nc3c(c(=O)n(C)c(=O)n3C)n2C)n(-c2ccc(Cl)cc2)n1	Neddyl block 40 | Neddyl inh conf inactive
CCOc1cc(NC(=O)c2ccco2)c(OCC)cc1NC(=O)CCc1ccccc1OC	Neddyl block 41.1 | Neddyl inh conf inactive
O=C(NC1CCCCC1)N(CCN1CCOCC1)Cc1cc2cc3c(cc2[nH]c1=O)OCCO3	Neddyl block 46.9 | Neddyl inh conf active
COc1ccccc1NC(=S)N/N=C1\CC(C)(C)Oc2ccc(O)cc21	Neddyl block 39.6 | Neddyl inh conf inactive
OCCCN=C1CCCc2c1[nH]c1ccc(Cl)cc21	Neddyl block 40 | Neddyl inh conf inactive
COc1ccc(-c2ccc(-c3nnc(Cc4ccc(OC)c(OC)c4)o3)cc2)cc1	Neddyl block 43.9 | Neddyl inh conf inactive
O=S(=O)(c1ccc(C(F)(F)F)cc1)N1CCCc2nc(-c3ccc(Br)cc3)ccc21	none (no result: PKA-R1A activ, Neddyl block, PKA-R2B act)
CCOC(=O)CNC(=O)C(Cc1ccc2c(c1)OCO2)NC(C)=O (stereo unspecified)	none (no result: PKA-R1A activ, Neddyl block, PKA-R2B act)
Cc1ccc(C(=O)N/C(=C/c2ccc(-c3ccc(Br)cc3)o2)C(=O)NC2CCS(=O)(=O)C2)cc1 (stereo unspecified)	Neddyl block 48 | Neddyl inh conf inactive
COC(=O)CN1C(=S)N(c2ccc(Cl)cc2)C(=O)C1CC(=O)Nc1ccccc1 (stereo unspecified)	none
COc1ccc(/C=C/c2ccccc2)cc1[C@H]1[C@H]2C=CC[C@@H](C)[C@@H]2C(=O)N1Cc1ccccc1	Neddyl block 30 | Neddyl inh conf inactive
COC(=O)[C@H](C(C)C)N1Cc2nnn(Cc3ccccc3)c2C=CS1(=O)=O	none (no result: PKA-R1A activ, Neddyl block, PKA-R2B act)
NC(=O)c1nsc(C(=O)N(CCc2ccccc2)C(C(=O)NC2CCCC2)c2ccco2)c1N (stereo unspecified)	Neddyl block 50 | Neddyl inh conf inactive
COC(=O)C1=C(C)N(C)C(=NCc2cccc(C(F)(F)F)c2)NC1c1ccc(C(F)(F)F)cc1 (stereo unspecified)	none (no result: PKA-R1A activ, Neddyl block, PKA-R2B act)
CC(=O)Nc1nnc(COc2ccc(Cl)cc2)s1	none
O=C(Cc1nc2ccccc2[nH]1)N/N=C/c1ccccc1	none
c1ccc2c(c1)-c1cccc3cncc-2c13	Neddyl block 40 | Neddyl inh conf inactive
COC(=O)[C@H](C)N(CCc1cn(Cc2ccccc2)nn1)S(=O)(=O)c1ccccc1Br	none (no result: PKA-R1A activ, Neddyl block, PKA-R2B act)
CC1(C)CC(=O)C2=C(C1)OC(N)=C(C#N)C2c1cc2c(cc1[N+](=O)[O-])OCO2 (stereo unspecified)	Neddyl block 39 | Neddyl inh conf inactive
CCS(=O)(=O)Nc1ccc(C2=NN(C(=O)c3ccco3)C(c3cccs3)C2)cc1 (stereo unspecified)	Neddyl block 42 | Neddyl inh conf inactive
Fc1cccc(Nc2nc3ccccc3n3nnnc23)c1	none (not shown: Neddyl block)
CC(=O)Nc1sc2c(c1-c1nc3ccccc3s1)CCN(C(C)C)C2	none (no result: Tn7 DDE FP, DDE Tn6 FP inh)
COc1cccc(CN(C)[C@H]2C[C@H]3c4[nH]c5ccccc5c4CCN3C[C@H]2[C@H](C)O)c1OC	none (no result: PKA-R1A activ, Neddyl block, PKA-R2B act)
Cc1cccc2c(N)c3c(nc12)N(C)CC3	none
Cn1c(SCc2ccc(Cl)cc2)nnc1-c1ccc2nonc2c1	Neddyl block 42 | Neddyl inh conf inactive
CCC(=O)Oc1ccc(C(=O)Nc2ccc3c(c2)C(=O)N(C2CCCCC2)C3=O)cc1	Neddyl block 42 | Neddyl inh conf inactive
COc1cccc(/C=C/C(=O)OCC(=O)Nc2cccc(S(=O)(=O)NC3=NCCCCC3)c2)c1	Neddyl block 42.1
COc1ccc(OC)c2[nH]c(=O)c(CCNC(=O)c3ccc4c(c3)OCO4)cc12	Neddyl block 41 | Neddyl inh conf inactive
CCCC(=O)N1CCC(NS(=O)(=O)c2ccc3c(c2)CCN3C(C)=O)CC1	none (no result: PKA-R1A activ, Neddyl block, PKA-R2B act)
CCOC(=O)[C@]12CCCC=C1N(CCCOC)C(=O)[C@@H]2CC(=O)N1CCN(C(=O)C2CC2)CC1	none (no result: PKA-R1A activ, Neddyl block, PKA-R2B act)
CN(C)c1ccc(/C=N/NC(=O)CNC(=O)c2ccco2)cc1	Neddyl block 41 | Neddyl inh conf active
CCOC(=O)CNC(=O)CSc1nnc(-c2ccccc2)n1CC	none (no result: PKA-R1A activ, Neddyl block, PKA-R2B act)
CCCCC(=O)OCC(=O)N1N=C(c2c[nH]c3ccccc23)C(O)C1c1ccc(OC)cc1 (stereo unspecified)	Neddyl block 44.5 | Neddyl inh conf inactive
c1ccc2c(c1)ccc1nnc(-c3ccc4c(c3)OCO4)n12	Neddyl block 46
CCn1c(=N)n(CC(O)c2ccco2)c2ccccc21 (stereo unspecified)	none
COc1cccc(Nc2nc3ccccc3n3nnnc23)c1	Neddyl block 44

Source: PubChem BioAssay
